Screens as filed in PubChem BioAssay.
STAT3 activator: IL-6 driven STAT3 reporter potentiators, primary screen, U3A cells, luciferase, luminescence, MLSCN library | IL-6 STAT3-luciferase reporter; 100% = signal with IL-6 EC80 alone | 190,000 compounds, 0.91% hits | AID 871, 2007 | activation (% of control), % at 5.6 µM;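 active = activation above the screen-wide mean of compound activation plus 3 SD, cut at about 130% in these data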;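 note: 0% = background luminescence of wells with medium and substrate only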
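System – human U3A cells carrying STAT3-luciferase construct · Probe or stimulus – Interleukin-6, 33 ng/mL · Schedule – compound 1 h, then IL-6 6 h at 37 °C · Signal – luminescence from STAT3-driven luciferase reporter · Evaluation – percent of IL-6-only median luminescence · Benchmarks – IL-6-only high control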
STAT3 inh: IL-6 driven STAT3 reporter inhibitors, primary screen, U3A cells, luciferase, luminescence, MLSCN library; inhibition, % at 5.5 µM; IL-6 STAT3-luciferase reporter; host cell line lacks STAT1; 190,000 compounds, 0.89% hits;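 active = inhibition above the mean inhibition across all screened compounds plus 3 SD, cut at about 44% in these data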;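 note: 0% = DMSO only wells and 100% = 100 µM nifuroxazide control wells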
STAT1 inh: STAT1 signaling inhibitors, primary screen, cell-based, HTS, luciferase reporter; NIH 3T3 STAT1-luciferase reporter, IFN-gamma, luminescence; inhibition, % at 5.5 µM; 200,000 compounds, 0.35% hits; AID 920, 2007;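 active = inhibition above a set limit, the mean inhibition across all tested compounds plus 3 SD, cut at about 34% in these data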;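 note: 0% = IFN-gamma with DMSO and 100% = IFN-gamma with 300 µM nifuroxazide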
PPC-1+TRAIL kill: compounds killing PPC-1 cancer cells with TRAIL present, primary screen, TRAIL potentiator project, ATPLite luminescence, uHTS; PPC-1 cells + TRAIL, ATPLite viability luminescence; cell killing (% activity), % at 4 µM or 5 µM; 220,000 compounds, 0.41% hits;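 active = cell killing above 50% in the first pass at 4 µM, then a duplicate retest at 5 µM averaging 50% or more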;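 note: plate controls were cells with TRAIL plus DMSO for no effect and medium-only wells lacking cells for full effect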
C8 TRAIL sens: viability loss with TRAIL in NB7+C8 cells, primary screen, TRAIL sensitizer project, cell-based, ATPlite luminescence. inhibition (viability loss, TRAIL sensitization), % at 10 µM. 360,000 compounds, 1% hits;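 active = compounds causing at least 50% loss of cell viability in the single-dose screen, relative to plate controls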
Numbers without * were called inactive; . = not tested or not shown. A selection: hits, their analogues and other compounds. The true share with any hit is near 1.8%.

SMILES	STAT3 activator	STAT3 inh	STAT1 inh	PPC-1+TRAIL kill	C8 TRAIL sens
CCOC(=O)CCCCC(=O)c1[nH]c(=O)[nH]c1CSc1nnc2c3cc(Br)ccc3n(C)c2n1	133.6*	-35.8	-6.8	26.4	.
Cc1cn([C@H]2C[C@H](O)[C@@H](/C=C/C(=O)NCCc3ccc(S(N)(=O)=O)cc3)O2)c(=O)[nH]c1=O	.	.	.	.	7.9
Cn1c(=N)n(CC(=O)c2ccc(F)cc2)c2ccccc21	.	.	.	.	80.3*
CC(=O)c1ccc(NC(=O)c2cnn3ccccc23)cc1	35.6	82.9*	85.5*	33.4	3.1
COc1ccc(-n2nc3cc(C)c(N)c(Br)c3n2)cc1	165.3*	-68.6	-73.1	41.3	34.4
FC(F)(F)c1cccc(Sc2nc(-c3ccccc3)nnc2C(F)(F)F)c1	97.2	9.1	0.1	11.9	51.0*
COc1cc(NC(=O)COC(=O)c2[nH]c(C)c(C(C)=O)c2C)cc(OC)c1	.	.	.	.	27.4
COc1ccc(OC)c(NC(=O)CCNC(=O)N2CC(=O)Nc3ccccc32)c1	.	.	.	.	7.0
COc1ccc(C2=Nc3cccc4cccc(c34)N2)cc1	134.9*	-29.7	6.0	9.7	-17.0
Cc1nnc(NC(=O)c2ccc3ccccc3n2)s1	136.2*	-33.9	-45.0	30.5	31.3
CCn1c(O)c(N=NC(=O)C(O)c2ccccc2)c2ccccc21 (stereo not given)	.	.	.	10.3	16.4
NNc1nc2c(-c3ccc(Cl)cc3)nnn2c2ccccc12	143.6*	-54.1	-41.3	28.6	36.8
CCOc1ccc(OCc2cccc(C(=O)N3CCCCCC3)c2)cc1	32.6	80.1*	71.4*	26.6	43.7
COc1cccc2sc(N)nc12	.	.	.	.	-3.1
Cc1ccc(-c2nc(=S)c3c(n2Cc2ccco2)CCCC3)cc1	143.0*	-47.0	1.5	24.6	6.1
O=C(CCN1C(=O)NC2(CCCC2)C1=O)Nc1ccc(-c2nc3ccccc3s2)cc1	.	.	.	.	56.1*
Cc1cc(C)c(C)c(S(=O)(=O)N2CCN(c3ncnc4ccccc34)CC2)c1C	.	.	.	.	54.8*
CNC[C@H](Cc1ccccc1)NC[C@@H](Cc1cccc2ccccc12)NCCc1ccc(C)cc1	.	.	.	.	95.0*
O=C(CN1C(=O)NC2(CCCC2)C1=O)Nc1cccc(Cl)c1Cl	.	.	.	.	3.0
CCN1CCN(c2ccc(S(=O)(=O)N3CCCCC3)cc2NC(=O)c2ccc([N+](=O)[O-])s2)CC1	.	.	.	.	53.1*
CC1(C)Cc2nc3sc4c(N(CCO)CCO)ncnc4c3cc2CO1	103.0	-0.8	-10.4	15.3	3.4
Nc1ccc2c(c1)C(=O)c1ccccc1-2	.	.	.	.	-19.3
FC(F)(F)c1nnc(-c2ccccc2)nc1Sc1ccccc1	118.5	-16.4	7.0	10.0	9.3
CN1CCN(c2ccc(NC(=O)N3CCc4ccccc43)cc2)CC1	.	.	.	.	61.2*
Cc1cccc(C)c1OCC(=O)N1CCc2ccccc2C1	.	.	.	.	-14.2
SMILES	STAT3 activator	STAT3 inh	STAT1 inh	PPC-1+TRAIL kill	C8 TRAIL sens
O=C(Nc1ccc(F)c(F)c1)C1CCCCC1	.	.	.	.	-10.7
CC(OC(=O)c1ccc(S(=O)(=O)NCc2ccco2)cc1)C(=O)Nc1ccccc1 (stereo not given)	.	.	.	.	3.5
O=C1CN(C(=O)Cn2ncc(Cl)c(Cl)c2=O)c2ccccc2N1	93.9	9.5	7.0	37.5	94.3*
O=C(Cc1csc(NC(=O)Nc2ccc(Cl)cc2)n1)NCc1ccccn1	.	.	.	.	53.9*
O=C1c2ccccc2S(=O)(=O)N1Cc1nc2ccccc2s1	49.5	61.4*	51.9*	23.1	37.8
COc1cc(/C=N/NC(=O)c2nc(-c3ccccc3)n(-c3ccccc3)n2)ccc1O	105.1	-3.9	-3.5	9.3	8.1
O=C1CN(S(=O)(=O)c2cc(Br)ccc2Br)CCN1	.	.	.	.	0.2
O=c1c(/C=N\NS(=O)(=O)c2ccccc2)coc2ccc(Cl)cc12	.	.	.	.	1.0
O=c1c(Br)ccc(Br)cc1Br	.	.	.	.	93.1*
CCCCC[C@@H](C)N1C[C@H](COCc2ccccc2)Oc2cc(N3CCC[C@H]3COC)ccc2S1(=O)=O	.	.	.	.	7.3
Clc1ccc(-c2c[n+](Cc3ccc(Cl)cc3Cl)c3n2CCCCC3)cc1	.	.	.	26.8	42.5
COc1ccc(C(=O)Nc2ccccc2C(=O)Nc2ccncc2)cc1	.	.	.	.	65.0*
Cc1ccc2[nH]cc(C(=O)CN3CCC4(CC3)OCCO4)c2c1	103.6	1.6	2.9	14.3	2.5
Nc1ccc(C(=O)OCc2nc3c(ccc4ccccc43)[nH]2)cc1	135.6*	-38.9	-52.8	-4.9	24.9
COc1ccc(O)c(/C=N/Nc2nc(Nc3ccccc3)nc(-n3nc(C)cc3C)n2)c1	88.3	14.3	2.1	-7.4	55.4*
COCCNC(=O)/C(C#N)=C/c1cc(C)n(-c2ccc(C)cc2)c1C	99.3	6.6	-48.5	47.9	62.1*
COc1ccc(N(Cc2ccccc2)C(=O)CSc2nnc(Cn3nnc4ccccc43)o2)cc1	94.9	7.7	6.4	17.9	-1.1
CCOC(=O)c1sc(NC(=O)c2ccc(OC(C)=O)cc2)nc1C	68.9	38.6	-19.1	49.8	65.1*
O=C(Nc1ccccc1C(=O)N/N=C/c1ccc(O)cc1)c1ccccc1	.	.	.	29.4	78.7*
CC(/C=C/c1ccccc1)=N/NC(=O)c1cc([N+](=O)[O-])cc([N+](=O)[O-])c1	98.3	1.1	8.2	27.1	52.0*
COC(=O)c1cc(C)nc2c1C(=O)C(=O)C=C2N1CCOCC1	.	.	.	.	92.1*
O=C(NCCCNC(=O)c1ccc(-c2cc(Cl)ccc2Cl)o1)c1cnccn1	.	.	.	.	-11.8
CCC(=O)Nc1ccc(C2C(=O)c3ccccc3C2=O)cc1	.	.	.	.	72.6*
CC(C)c1ccc(/C=C2\SC(=S)N(CCC(=O)N3CCCCC3CCO)C2=O)cc1 (stereo not given)	.	.	.	.	60.3*
CCCCn1c(N)c(N(C)C(=O)C2CCCC2)c(=O)[nH]c1=O	.	.	.	.	-1.3
SMILES	STAT3 activator	STAT3 inh	STAT1 inh	PPC-1+TRAIL kill	C8 TRAIL sens
C=C(C)c1cc2c(ccc3ccc(=O)oc32)o1	.	.	.	.	86.7*
O=C1/C(=C\c2ccccc2)CN(C(=O)CCN2CCCCC2)C/C1=C/c1ccccc1	.	.	.	.	91.4*
C[C@@]12CCC3[C@@](CCC4[C@@]3(C)CCC[C@@]4(C)C(=O)N3CCOCC3)(CC1=O)C2 (stereo not given in full)	.	.	.	.	7.1
CCOC(=O)C1CCCN(C(=O)Cn2nc(C)n3nc(-c4ccccc4)cc3c2=O)C1 (stereo not given)	.	.	.	.	6.6
O=C(Nc1cccc(-c2ccc(N3CCCCC3)nn2)c1)C(F)(F)F	.	.	.	.	88.8*
CCCCCCOC(=O)c1ccc(N)cc1	.	.	.	-6.8	-7.8
CCCCCCCCCCCCCCCC[N+](C)(C)CCN(Cc1ccc(OC)cc1)c1ncccn1	.	.	.	.	53.4*
Cc1ccccc1-c1cc2nc(NCCOc3ccccc3Cl)n(C)c(=O)c2s1	.	.	.	.	-1.4
Cc1ccccc1NS(=O)(=O)c1cc(C(=O)Nc2cccc(N(C)S(C)(=O)=O)c2)ccc1C	96.2	9.6	8.1	-3.1	3.5
